Assay results as given in publication PMC8923172 (Antimicrobial Agents and Chemotherapy, 2022).
Marks after values point to notes of the source that are not given here. Residues, ends and D or L forms follow the SMILES beside them.

Legend:
[1] = Single-dose i.v. pharmacokinetics in a vervet; assay type: in vivo, vervet/African green monkey (Chlorocebus aethiops sabaeus); conditions: 3 mg/kg single i.v. bolus, n=1
Method in brief: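 Adult male vervet given a single 3 mg/kg i.v. bolus of test compound. Blood was sampled at 0.5, 1, 4, 8, 24, 48, 72, 96, 120 and 192 h. Clarified plasma was diluted 1:10 into 5% formic acid-5% acetonitrile and quantified by UPLC with photodiode array detection. Noncompartmental analysis used nominal times; λz was fitted over up to the last four log-linear points.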

[2] = Hematology of rats at the end of treatment; assay type: in vivo, Sprague-Dawley rats; conditions: median (IQR)

For `CC[C@H](C)[C@@H]1NC(=O)[C@@H]2CSSC[C@H](NC(=O)[C@H](CCCNC(=N)N)NC(=O)[C@@H]3CSSC[C@H](NC1=O)C(=O)N[C@@H]([C@@H](C)O)C(=O)N[C@@H](CCCNC(=N)N)C(=O)NCC(=O)N[C@@H](Cc1ccccc1)C(=O)N3)C(=O)N[C@@H](CC(C)C)C(=O)N[C@H]1CSSC[C@H](NC(=O)[C@H](C(C)C)NC(=O)CNC(=O)[C@H](CCCNC(=N)N)NC(=O)[C@H](CCCNC(=N)N)NC1=O)C(=O)N[C@@H](CCCNC(=N)N)C(=O)N2` [RTD-1, Rhesus theta (θ) defensin-1] (HELM PEPTIDE1{G.F.C.R.C.L.C.R.R.G.V.C.R.C.I.C.T.R}$PEPTIDE1,PEPTIDE1,3:R3-16:R3|PEPTIDE1,PEPTIDE1,5:R3-14:R3|PEPTIDE1,PEPTIDE1,7:R3-12:R3|PEPTIDE1,PEPTIDE1,1:R1-18:R2$$$V2.0), the AUCτ [1] was 21,949 ng · h/mL, the CL [1] was 2.27 mL/min/kg and the MRT [1] was 4.71 h. For the same compound, the Vss [1] was 0.639 L/kg, the λz [1] was 0.204 h⁻¹ and the “Basophils, absolute” value ([2]; female, 5 mg/kg/day) was 0.02 (0.02) 10^3/mm^3. The “Eosinophils, absolute” value ([2]; female, 5 mg/kg/day) was 0.30 (0.23) 10^3/mm^3, the HDW ([2]; female, 5 mg/kg/day) was 2.37 (0.16) g/dL and the Hematocrits ([2]; female, 5 mg/kg/day) was 40.50 (1.90) %. The Hemoglobin ([2]; female, 5 mg/kg/day) was 13.50 (1.00) g/dL, the “LUC, absolute” value ([2]; female, 5 mg/kg/day) was 0.02 (0.03) 10^3/mm^3 and the “Lymphocytes, absolute” value ([2]; female, 5 mg/kg/day) was 4.78 (3.21) 10^3/mm^3. For the same compound, the MCH ([2]; female, 5 mg/kg/day) was 19.10 (1.00) pg, the MCHC ([2]; female, 5 mg/kg/day) was 33.40 (0.40) g/dL and the MCV ([2]; female, 5 mg/kg/day) was 57.90 (2.80) fL. The “Monocytes, absolute” value ([2]; female, 5 mg/kg/day) was 0.17 (0.08) 10^3/mm^3, the “Neutrophils, absolute” value ([2]; female, 5 mg/kg/day) was 1.33 (0.99) 10^3/mm^3 and the Platelets ([2]; female, 5 mg/kg/day) was 801.00 (306.00) 10^3/mm^3. The RBC ([2]; female, 5 mg/kg/day) was 6.88 (0.33) 10^6/mm^3, the RDW ([2]; female, 5 mg/kg/day) was 12.70 (0.80) % and the “Reticulocytes, absolute” value ([2]; female, 5 mg/kg/day) was 256.70 (53.50) 10^3/mm^3. For the same compound, the WBC ([2]; female, 5 mg/kg/day) was 6.50 (3.50) 10^3/mm^3, the “Basophils, absolute” value ([2]; female, 10 mg/kg/day) was 0.04 (0.02) 10^3/mm^3 and the “Eosinophils, absolute” value ([2]; female, 10 mg/kg/day) was 0.33 (0.14) 10^3/mm^3. For the same compound, the HDW ([2]; female, 10 mg/kg/day) was 2.45 (0.16) g/dL, the Hematocrits ([2]; female, 10 mg/kg/day) was 41.15 (1.83) % and the Hemoglobin ([2]; female, 10 mg/kg/day) was 13.70 (0.38) g/dL. For the same compound, the “LUC, absolute” value ([2]; female, 10 mg/kg/day) was 0.04 (0.03) 10^3/mm^3, the “Lymphocytes, absolute” value ([2]; female, 10 mg/kg/day) was 7.13 (1.76)^c 10^3/mm^3 and the MCH ([2]; female, 10 mg/kg/day) was 18.95 (0.45) pg. For the same compound, the MCHC ([2]; female, 10 mg/kg/day) was 33.25 (0.35) g/dL, the MCV ([2]; female, 10 mg/kg/day) was 57.30 (2.43) fL and the “Monocytes, absolute” value ([2]; female, 10 mg/kg/day) was 0.39 (0.13)^c^,^d 10^3/mm^3. The “Neutrophils, absolute” value ([2]; female, 10 mg/kg/day) was 2.18 (1.30) 10^3/mm^3, the Platelets ([2]; female, 10 mg/kg/day) was 939.00 (314.75) 10^3/mm^3 and the RBC ([2]; female, 10 mg/kg/day) was 7.21 (0.40) 10^6/mm^3. The RDW ([2]; female, 10 mg/kg/day) was 12.95 (0.40) %, the “Reticulocytes, absolute” value ([2]; female, 10 mg/kg/day) was 277.25 (42.00) 10^3/mm^3 and the WBC ([2]; female, 10 mg/kg/day) was 10.75 (3.68)^c 10^3/mm^3. For the same compound, the “Basophils, absolute” value ([2]; female, 20 mg/kg, day 2) was 0.06 (0.06) 10^3/mm^3, the “Eosinophils, absolute” value ([2]; female, 20 mg/kg, day 2) was 0.13 (0.06)^c^,^e 10^3/mm^3 and the HDW ([2]; female, 20 mg/kg, day 2) was 2.37 (0.32) g/dL. The Hematocrits ([2]; female, 20 mg/kg, day 2) was 46.85 (14.28) %, the Hemoglobin ([2]; female, 20 mg/kg, day 2) was 15.15 (4.58) g/dL and the “LUC, absolute” value ([2]; female, 20 mg/kg, day 2) was 0.05 (0.03) 10^3/mm^3. The “Lymphocytes, absolute” value ([2]; female, 20 mg/kg, day 2) was 5.56 (2.93) 10^3/mm^3, the MCH ([2]; female, 20 mg/kg, day 2) was 19.60 (0.88) pg and the MCHC ([2]; female, 20 mg/kg, day 2) was 32.30 (0.30)^d^,^e g/dL. For the same compound, the MCV ([2]; female, 20 mg/kg, day 2) was 60.95 (2.18)^e fL, the “Monocytes, absolute” value ([2]; female, 20 mg/kg, day 2) was 0.33 (0.26)^c 10^3/mm^3 and the “Neutrophils, absolute” value ([2]; female, 20 mg/kg, day 2) was 2.55 (2.72) 10^3/mm^3. For the same compound, the Platelets ([2]; female, 20 mg/kg, day 2) was 603.50 (524.00)^e 10^3/mm^3, the RBC ([2]; female, 20 mg/kg, day 2) was 7.63 (2.19) 10^6/mm^3 and the RDW ([2]; female, 20 mg/kg, day 2) was 12.20 (0.57)^e %. The “Reticulocytes, absolute” value ([2]; female, 20 mg/kg, day 2) was 325.95 (60.38)^c^,^d 10^3/mm^3, the WBC ([2]; female, 20 mg/kg, day 2) was 8.15 (5.70) 10^3/mm^3 and the “Basophils, absolute” value ([2]; male, 5 mg/kg/day) was 0.03 (0.02) 10^3/mm^3. The “Eosinophils, absolute” value ([2]; male, 5 mg/kg/day) was 0.37 (0.10) 10^3/mm^3, the HDW ([2]; male, 5 mg/kg/day) was 2.30 (0.09) g/dL and the Hematocrits ([2]; male, 5 mg/kg/day) was 43.75 (1.73) %. The Hemoglobin ([2]; male, 5 mg/kg/day) was 14.10 (0.98) g/dL, the “LUC, absolute” value ([2]; male, 5 mg/kg/day) was 0.03 (0.02) 10^3/mm^3 and the “Lymphocytes, absolute” value ([2]; male, 5 mg/kg/day) was 6.03 (1.81) 10^3/mm^3. For the same compound, the MCH ([2]; male, 5 mg/kg/day) was 19.95 (1.35) pg, the MCHC ([2]; male, 5 mg/kg/day) was 32.10 (0.33) g/dL and the MCV ([2]; male, 5 mg/kg/day) was 61.75 (2.90) fL. For the same compound, the “Monocytes, absolute” value ([2]; male, 5 mg/kg/day) was 0.22 (0.20) 10^3/mm^3, the “Neutrophils, absolute” value ([2]; male, 5 mg/kg/day) was 2.04 (0.96) 10^3/mm^3 and the Platelets ([2]; male, 5 mg/kg/day) was 1,052.00 (145.00) 10^3/mm^3. For the same compound, the RBC ([2]; male, 5 mg/kg/day) was 7.06 (0.23) 10^6/mm^3, the RDW ([2]; male, 5 mg/kg/day) was 13.95 (1.15) % and the “Reticulocytes, absolute” value ([2]; male, 5 mg/kg/day) was 359.65 (38.03) 10^3/mm^3. The WBC ([2]; male, 5 mg/kg/day) was 8.40 (2.53) 10^3/mm^3, the “Basophils, absolute” value ([2]; male, 10 mg/kg/day) was 0.03 (0.02) 10^3/mm^3 and the “Eosinophils, absolute” value ([2]; male, 10 mg/kg/day) was 0.31 (0.24) 10^3/mm^3. For the same compound, the HDW ([2]; male, 10 mg/kg/day) was 2.20 (0.20) g/dL, the Hematocrits ([2]; male, 10 mg/kg/day) was 43.65 (1.20) % and the Hemoglobin ([2]; male, 10 mg/kg/day) was 14.20 (0.65) g/dL. The “LUC, absolute” value ([2]; male, 10 mg/kg/day) was 0.03 (0.02) 10^3/mm^3, the “Lymphocytes, absolute” value ([2]; male, 10 mg/kg/day) was 6.69 (2.92) 10^3/mm^3 and the MCH ([2]; male, 10 mg/kg/day) was 20.20 (0.55) pg. The MCHC ([2]; male, 10 mg/kg/day) was 32.35 (0.72) g/dL, the MCV ([2]; male, 10 mg/kg/day) was 62.60 (3.05) fL and the “Monocytes, absolute” value ([2]; male, 10 mg/kg/day) was 0.28 (0.10) 10^3/mm^3. The “Neutrophils, absolute” value ([2]; male, 10 mg/kg/day) was 1.85 (0.61) 10^3/mm^3, the Platelets ([2]; male, 10 mg/kg/day) was 1,086.00 (192.25) 10^3/mm^3 and the RBC ([2]; male, 10 mg/kg/day) was 7.06 (0.38) 10^6/mm^3. The RDW ([2]; male, 10 mg/kg/day) was 13.10 (1.13) %, the “Reticulocytes, absolute” value ([2]; male, 10 mg/kg/day) was 314.20 (33.35)^c 10^3/mm^3 and the WBC ([2]; male, 10 mg/kg/day) was 10.05 (3.28) 10^3/mm^3. For the same compound, the “Basophils, absolute” value ([2]; male, 20 mg/kg, day 2) was 0.03 (0.03) 10^3/mm^3, the “Eosinophils, absolute” value ([2]; male, 20 mg/kg, day 2) was 0.15 (0.06)^c^,^d^,^e 10^3/mm^3 and the HDW ([2]; male, 20 mg/kg, day 2) was 2.44 (0.25)^e g/dL. The Hematocrits ([2]; male, 20 mg/kg, day 2) was 37.30 (3.70)^d^,^e %, the Hemoglobin ([2]; male, 20 mg/kg, day 2) was 12.10 (1.00)^d^,^e g/dL and the “LUC, absolute” value ([2]; male, 20 mg/kg, day 2) was 0.07 (0.05)^c^,^d^,^e 10^3/mm^3. For the same compound, the “Lymphocytes, absolute” value ([2]; male, 20 mg/kg, day 2) was 4.24 (1.79)^d^,^e 10^3/mm^3, the MCH ([2]; male, 20 mg/kg, day 2) was 20.00 (0.60) pg and the MCHC ([2]; male, 20 mg/kg, day 2) was 31.80 (0.50) g/dL. For the same compound, the MCV ([2]; male, 20 mg/kg, day 2) was 62.50 (2.10) fL, the “Monocytes, absolute” value ([2]; male, 20 mg/kg, day 2) was 0.93 (0.29)^c^,^d^,^e 10^3/mm^3 and the “Neutrophils, absolute” value ([2]; male, 20 mg/kg, day 2) was 8.40 (3.42)^c^,^d^,^e 10^3/mm^3. The Platelets ([2]; male, 20 mg/kg, day 2) was 728.00 (86.00)^c^,^d^,^e 10^3/mm^3, the RBC ([2]; male, 20 mg/kg, day 2) was 6.04 (0.47)^d^,^e 10^6/mm^3 and the RDW ([2]; male, 20 mg/kg, day 2) was 14.30 (1.20) %. For the same compound, the “Reticulocytes, absolute” value ([2]; male, 20 mg/kg, day 2) was 373.30 (106.50)^e 10^3/mm^3 and the WBC ([2]; male, 20 mg/kg, day 2) was 13.70 (4.90)^c^,^d 10^3/mm^3.
